# PMI act hi M6P = increases human PMI activity with near-saturating mannose 6-phosphate | P34949 | coupled PMI enzyme assay, resazurin fluorescence, 20 min; stronger effect = higher value; 1 = untreated enzyme, 0 = substrate-free blank | activation factor at 20 µM | hit rate 0.34% among 190,000;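 active = activation factor of 2 or more at 20 µM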
# Target sequence (P34949 whole entry, looked up): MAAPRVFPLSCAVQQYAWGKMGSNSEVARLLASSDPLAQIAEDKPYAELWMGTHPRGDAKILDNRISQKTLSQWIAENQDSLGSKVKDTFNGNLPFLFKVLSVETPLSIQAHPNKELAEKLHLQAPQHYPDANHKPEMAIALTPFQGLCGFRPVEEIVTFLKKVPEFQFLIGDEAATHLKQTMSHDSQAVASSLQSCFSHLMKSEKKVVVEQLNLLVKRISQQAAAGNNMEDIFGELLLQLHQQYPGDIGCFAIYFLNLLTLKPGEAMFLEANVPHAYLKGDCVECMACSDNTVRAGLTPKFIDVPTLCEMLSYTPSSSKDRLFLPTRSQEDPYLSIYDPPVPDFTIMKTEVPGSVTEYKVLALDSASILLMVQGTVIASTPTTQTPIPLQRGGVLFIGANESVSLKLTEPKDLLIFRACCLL
#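 Test system: human phosphomannose isomerase with PGI, G6PDH, diaphorase coupling enzymes / Doses: 20 µM compound, 1% DMSO / Times: enzyme reaction with compound 20 min at room temperature / Measured by: Diaphorase-driven resazurin-to-resorufin fluorescence, excitation 544, emission 590 nm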
# bCat KO growth = beta-catenin-lacking colon tumor cell growth suppression; HCT116 beta-catenin knockout viability, CellTiter-Glo, 60 h; stronger effect = lower value; viability, % at 10 µM; hit rate 1.5% among 140,000;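 active = viability at or under a set limit, the compound median less 4 SD, cut at about 6% in these data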;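 also: 0% = Hyamine 1622 control at 20 µM and 100% = untreated cell control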
# L major viab = Leishmania major promastigote growth inhibition; AID 1063; inhibition, % at 10 µM; Leishmania major promastigotes, resazurin fluorescence viability; hit rate 9% among 200,000; in the data active = inhibition above about 50%;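 also: promastigotes grown with compound for 44 hours at 28 °C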
# PMI act = activators of human phosphomannose isomerase; P34949; purified human PMI, coupled resazurin fluorescence, 20 min; stronger effect = higher value; 1 = vehicle control, 0 substrate-free wells; activation factor at 20 µM; hit rate 0.005% among 190,000;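 active = activation factor of 2 or more at 20 µM, relative to plate controls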
# PTEN del growth = suppresses growth of cells with PTEN deletion; viability, % at 10 µM; AID 827; HCT116 PTEN-null viability, CellTiter-Glo, 60 h; stronger effect = lower value; hit rate 1.2% among 140,000;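 active = viability at or below a set limit, 4 SD under the median of all tested compounds, cut at about 3.7% in these data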;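 also: PTEN knockout HCT116 line with beta catenin targeted HCT116 as companion control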
# Numbers without * were called inactive; / = no result shown. Most compounds without a hit are left out; they make up all but 9.6% or so of the library.
SMILES,PMI act hi M6P,bCat KO growth,L major viab,PMI act,PTEN del growth
O=C(NNc1cccc(Cl)n1)Nc1ccc(F)cc1,1,/,34.4,1,/
CN(C)S(=O)(=O)CC12CCC(CC1=O)C2(C)C (stereo not given),1,96.9,-1.8,0.8,98.6
Cc1cc(/C=N/NC(N)=S)c(C)n1-c1ccc(Br)cc1,1.5,/,99.5*,1.3,/
CN1CCCN(c2ncnc3scc(-c4ccc(F)cc4)c23)CC1,1.1,/,-6.0,1,/
NC1=NC(=O)/C(=C/c2ccccc2OS(=O)(=O)c2ccccc2)S1,0.9,95.5,-4.7,0.8,93.5
OC1CCCN(C(=S)Nc2ccc(SC(F)F)cc2)C1 (stereo not given),0.9,74.1,-4.5,0.9,81.4
Cc1ccc(S(=O)(=O)CC(=O)Nc2ccc(Cl)cn2)cc1,1,/,-6.3,1,/
N#C/C(=C/c1ccc(N2CCCCC2)cc1)c1cccc(F)c1,1,66.3,99.0*,0.9,70.8
O=C(c1cccs1)N1CCN(Cc2ccccc2[N+](=O)[O-])CC1,1,83.7,76.5*,1,92.3
COc1cc(C(=O)Oc2ccccc2/C=N/NC(=O)c2ccc(C)c(Cl)c2)cc(OC)c1OC,1,5.2*,6.6,1,2.7*
Nc1nc(/C=C/c2cccnc2)nc(-c2ccccc2O)n1,1,/,23.0,0.9,/
CCOC(=O)N1CCN(C(=O)N2CCOCC2)CC1,1,93.3,-6.1,1,93.2
CCN1CCN(CCOc2ccccc2-c2ccccc2)CC1,0.9,/,91.3*,0.9,/
COCC(C)n1c(C)cc(C(=O)CSc2nnnn2-c2ccc(O)cc2)c1C (stereo not given),0.8,/,73.0*,0.9,/
Cc1ccc(C(=O)NC(=S)N2CCN(C(=O)OC(C)(C)C)CC2)cc1Br,1,/,-9.3,0.9,/
Cc1ccc(C(=O)N/C(=C\c2ccc(Cl)cc2)C(=O)NCCCN2CCOCC2)cc1,1,91.8,2.1,1.1,102.9
S=C(Nc1ccccc1Cl)N(CCCN1CCOCC1)Cc1ccccn1,0.8,/,-3.7,0.9,/
O=C(CSc1nnc(Cc2ccccc2)o1)c1cc(F)ccc1F,0.9,/,-11.7,1,/
CCc1ccc(-c2cc(C(=O)NN3CCOCC3)c3ccccc3n2)cc1,0.9,82.5,4.7,0.9,92.7
O=c1c2ccccc2[nH]c(=S)n1CCCN1CCOCC1,0.9,103.1,6.7,0.9,94.4
Cc1ccc(S(=O)(=O)Nc2ccccc2C(=O)Nc2nc(-c3ccc(F)cc3)cs2)cc1,1.1,6.1,54.0*,1,6.3
O=S(=O)(Cc1ccccc1)N1CCN(C/C=C/c2ccccc2)CC1,1,100.8,70.7*,0.9,106.0
CCOC(=O)N1CCC(n2c(SCC(=O)NCc3ccccc3)nc3ccccc3c2=O)CC1,1,68.2,81.0*,1,63.0
CCNC(=S)NNC(=O)c1ccccn1,1.1,74.8,-0.1,0.9,76.3
FC(F)(F)c1cccc(NC(=S)N(CCCN2CCCC2)Cc2cccn2Cc2ccc(Cl)cc2)c1,0.9,/,100.5*,0.9,/
SMILES,PMI act hi M6P,bCat KO growth,L major viab,PMI act,PTEN del growth
CCCC(=O)Nc1ccc2oc(-c3ccncc3)nc2c1,1,99.4,-2.3,1,96.6
C[C@H]1O[C@H](O[C@H]2[C@H](O)[C@@H](O)[C@@H](O[C@H]3[C@H](O)[C@@H](O)C(O)O[C@@H]3CO)O[C@@H]2CO)[C@H](O)[C@@H](O)[C@@H]1N[C@H]1C=C(CO)[C@@H](O)[C@H](O)[C@H]1O (stereo not given in full),1,/,/,1,/
CC(CS(=O)(=O)c1ccc2ccccc2c1)N1CCN(C2CCCCC2)CC1 (stereo not given),/,/,82.5*,/,/
COc1cc2nc(N(C)CCCNC(=O)C3CCCO3)nc(N)c2cc1OC (stereo not given),0.8,/,/,0.8,/
Nc1n[nH]c(-c2ccccc2)n1,1,97.3,-3.6,1,93.4
CCOC(=O)C1CCN(C(c2ccccn2)c2c(C)[nH]c3ccccc23)CC1 (stereo not given),0.9,59.8,35.1,0.8,79.4
O=S(=O)(Nc1ccc(-c2csc(-c3ccccc3)n2)cc1)c1ccccc1,0.9,87.9,-2.4,0.8,94.3
COCCN(Cc1cc2ccc(C)cc2n2nnnc12)Cc1nnnn1C(C)(C)C,1,98.1,1.1,1,94.8
CC(C)(C)c1ccc(-c2conc2N)cc1,1,46.5,32.2,1.1,32.6
Cc1nn(C(=O)N2CCOCC2)c(C)c1C,1,0.9*,-5.9,1,0.9*
O=C(COC(=O)c1cc(-c2cccs2)nc2ccccc12)NC1CCS(=O)(=O)C1 (stereo not given),1.1,/,-4.5,1.1,/
CC(=O)N1CCc2c(sc(NC(=O)C3CC3)c2-c2nc3ccccc3s2)C1,1,6.0*,43.4,0.9,19.8
C/C(CC(=O)Nc1ccc(Cl)c(C(F)(F)F)c1)=N\NC(=O)c1ccccc1O,1.3,65.2,-9.7,1.2,49.0
CC(=O)Nc1ccc(/C=C(\C#N)C(=O)NC2CCCCC2C)cc1 (stereo not given),1.1,/,33.1,1.2,/
COc1ccc(CCNC(=O)c2cc(-c3ccc(C)c(C)c3O)n[nH]2)cc1OC,1,93.7,92.7*,1,78.6
N#C/C(=C\c1ccco1)C(=O)Nc1cccc2ncccc12,1.1,100.5,-6.1,1,110.1
O=C(/C=C\Nc1ccc(Cl)cn1)c1ccc(Br)cc1,1.1,/,20.4,1.2,/
Cc1ccc(C(=O)/C=C/c2ccc(F)cc2)o1,1,8.6,97.8*,1.1,9.2
O=C(c1cccc(F)c1)N1CCC(c2nc3ccccc3s2)CC1,1.2,/,3.9,1.2,/
COc1ccc(-c2cc(C#N)nc(N3CCN(C)CC3)n2)cc1,1,23.2,25.0,1,29.5
O=C(c1ccccc1)c1ccc2nc(-c3ccc(NC(=O)c4ccccc4Br)cc3)[nH]c2c1,1.1,51.9,96.8*,1,57.5
O=C(N/N=C\c1ccc(-c2ccc([N+](=O)[O-])cc2)o1)C1COc2ccccc2O1 (stereo not given),1.1,95.1,96.0*,1.1,97.1
O=C(c1ccc(S(=O)(=O)c2ccc(F)cc2)c([N+](=O)[O-])c1)N1CCCCCC1,1,9.7,98.2*,0.9,10.5
COc1ccccc1OCC(O)Cn1c(=N)n(Cc2ccccc2)c2ccccc21 (stereo not given),1,5.2*,100.5*,1,8.2
Cc1cc(Br)c(NC(=O)COC(=O)CSc2nnc(-c3ccc(Cl)cc3)o2)c(Br)c1,0.9,92.1,52.3*,1,89.2
O=c1cc(CN2CCCc3ccccc32)nc2sccn12,2.1*,/,9.7,1.8,/
Cc1ccc(/C=C2/SC(=S)N(CCC(=O)N3CCN(C)CC3)C2=O)cc1,1.1,/,97.0*,1,/
C=CCN(CC=C)C(=O)c1ccc(OC2CCN(Cc3ccccn3)CC2)cc1,1.1,/,58.9*,1,/
